From ChEMBL document CHEMBL1130349, “Synthesis and structure-activity relationships of a new model of arylpiperazines. 3.1 2-[omega-(4-arylpiperazin-1-yl)alkyl]perhydropyrrolo- [1,2-c]imidazoles and -perhydroimidazo[1,5-a]pyridines: study of the influence of the terminal amide fragment on 5-HT1A affinity/selectivity” (J Med Chem, 1997) come the findings set out here.

The target in experiment [1] is T1, 5-hydroxytryptamine receptor 1A (Rattus norvegicus, UniProt P19327).
T1 sequence (P19327 whole entry): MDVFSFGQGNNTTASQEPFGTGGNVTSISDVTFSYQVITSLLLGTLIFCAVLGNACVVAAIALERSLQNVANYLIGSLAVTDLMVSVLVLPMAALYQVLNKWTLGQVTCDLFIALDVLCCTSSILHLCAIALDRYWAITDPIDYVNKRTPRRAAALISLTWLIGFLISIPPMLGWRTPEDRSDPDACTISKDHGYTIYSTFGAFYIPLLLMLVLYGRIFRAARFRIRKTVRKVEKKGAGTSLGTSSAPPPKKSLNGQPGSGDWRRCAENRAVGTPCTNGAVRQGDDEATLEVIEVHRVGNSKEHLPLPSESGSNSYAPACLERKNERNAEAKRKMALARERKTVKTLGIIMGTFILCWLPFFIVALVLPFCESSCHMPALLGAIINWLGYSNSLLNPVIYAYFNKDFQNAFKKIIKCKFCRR
Put plainly: Binding affinities against 5-hydroxytryptamine 1A receptor using [3H]8-OH-DPAT as radioligand in rat cerebral cortex membrane. Type of experiment: cell membranes. In short, it runs like this:
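Rat cerebral cortex homogenised in ice-cold 50 mM Tris-HCl (pH 7.7), washed twice, preincubated 10 min at 37 °C. Membranes (~1 mg protein) incubated 15 min at 37 °C with 0.6 nM [3H]-8-OH-DPAT across several competitor concentrations. Nonspecific binding defined by 10 μM 5-HT. Two to four experiments, each in triplicate.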

Experiment [2] can be described thus: Selectivity ratio of serotonin and alpha receptor. Also on record: reference not given here.
Experiment [3] addresses T2, Alpha-1A adrenergic receptor (Rattus norvegicus, UniProt P43140).
T2 sequence (P43140 whole entry): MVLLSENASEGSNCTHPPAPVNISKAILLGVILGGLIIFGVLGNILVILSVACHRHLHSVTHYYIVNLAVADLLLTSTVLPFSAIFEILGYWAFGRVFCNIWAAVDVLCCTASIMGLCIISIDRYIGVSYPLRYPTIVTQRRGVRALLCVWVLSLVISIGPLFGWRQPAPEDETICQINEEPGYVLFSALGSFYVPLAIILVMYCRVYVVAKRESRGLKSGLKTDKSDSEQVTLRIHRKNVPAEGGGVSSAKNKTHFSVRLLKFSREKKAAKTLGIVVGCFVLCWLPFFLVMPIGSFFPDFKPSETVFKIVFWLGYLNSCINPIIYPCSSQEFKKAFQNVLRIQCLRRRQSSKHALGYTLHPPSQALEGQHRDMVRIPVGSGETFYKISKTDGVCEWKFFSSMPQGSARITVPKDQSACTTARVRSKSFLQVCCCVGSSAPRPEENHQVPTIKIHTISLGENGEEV
Put plainly: Binding affinities against Alpha-1 adrenergic receptor (alpha1 adrenoceptor) using [3H]prazosin as radioligand in rat cerebral cortex membrane. Type of experiment: cell membranes. In short, it runs like this: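 Radioligand binding run by a cited earlier method; values are means ± SEM of two to four experiments, each in triplicate.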

Turning to `COc1ccccc1N1CCN(CCCN2CC3CCCN3C2)CC1` (stereo not given), the Ki was 12.2 nM in experiment [1] and 323 nM in experiment [3]. In addition, the Ki ratio in experiment [2] turned out to be 26.
For the molecule `COc1ccccc1N1CCN(CCCCN2C(=O)C3CCCCN3C2=O)CC1` (stereo not given), the Ki ratio in experiment [2] amounted to 1. The Ki in experiment [3] is 8.6 nM.
On to `COc1ccccc1N1CCN(CCCN2C(=O)C3CCCCN3C2=O)CC1` (stereo not given), for which, in experiment [2], the Ki ratio is 2.4. Moreover, the Ki in experiment [3] turned out to be 9.9 nM.
Take `FC(F)(F)c1cccc(N2CCN(CCCCN3CC4CCCN4C3)CC2)c1` (stereo not given): the figures for the Ki in experiment [1] and in experiment [3] were 12.3 nM and 240 nM, respectively. Moreover, the Ki ratio in experiment [2] is 19.5.
For the molecule `O=C1C2CCCN2C(=O)N1CCCN1CCN(c2cccc(C(F)(F)F)c2)CC1` (stereo not given), the Ki ratio in experiment [2] came to 28.7. The inhibition constant Ki in experiment [3] came to 109 nM.
The like results for `COc1ccccc1N1CCN(CCCCN2C(=O)C3CCCN3C2=O)CC1` (stereo not given) were, in that order, 1.5 and 8.3 nM.
Take `COc1ccccc1N1CCN(CCCCN2CC3CCCCN3C2)CC1` (stereo not given): the inhibitory constant (Ki) was found to be 5.1 nM in experiment [1] and 45 nM in experiment [3]. Moreover, the Ki ratio in experiment [2] came out at 8.8.
The like results for `FC(F)(F)c1cccc(N2CCN(CCCN3CC4CCCN4C3)CC2)c1` (stereo not given) were, in that order, 29.1 nM, 363 nM and 12.5.
The like results for `COc1ccccc1N1CCN(CCCCN2CC3CCCN3C2)CC1` (stereo not given) were, in that order, 17.5 nM, 72.6 nM and 4.1.
In the case of `O=C1C2CCCN2C(=O)N1CCCCN1CCN(c2cccc(Cl)c2)CC1` (stereo not given), the Ki ratio in experiment [2] amounted to 0.8. Also, the Ki in experiment [3] was determined as 9.6 nM.
The like results for `COc1ccccc1N1CCN(CCCN2C(=O)C3CCCN3C2=O)CC1` (stereo not given) were, in that order, 0.7 and 3.1 nM.
For `O=C1C2CCCCN2C(=O)N1CCCCN1CCN(c2cccc(Cl)c2)CC1` (stereo not given), in that order: 1.7 and 12.1 nM.
As to `COc1ccccc1N1CCN(CCCN2CC3CCCCN3C2)CC1` (stereo not given), the Ki in experiment [1] was 13.9 nM; in experiment [3] it was 218 nM. Further, the Ki ratio in experiment [2] worked out at 15.7.
Turning to `O=C1C2CCCCN2C(=O)N1CCCCN1CCN(c2cccc(C(F)(F)F)c2)CC1` (stereo not given), the Ki ratio in experiment [2] is 7.3. This molecule displayed an inhibitory constant (Ki) in experiment [3] of 72.4 nM.
As to `FC(F)(F)c1cccc(N2CCN(CCCCN3CC4CCCCN4C3)CC2)c1` (stereo not given), the Ki came out at 15.3 nM in experiment [1] and 115 nM in experiment [3]. The Ki ratio in experiment [2] was determined as 7.5.
As for `O=C1C2CCCCN2C(=O)N1CCCN1CCN(c2cccc(C(F)(F)F)c2)CC1` (stereo not given), the Ki ratio in experiment [2] worked out at 15.9. In addition, the affinity in experiment [3], expressed as Ki, was 90.4 nM.
For the molecule `Clc1cccc(N2CCN(CCCCN3CC4CCCN4C3)CC2)c1` (stereo not given), the Ki in experiment [1] amounted to 28.1 nM; in experiment [3], 64.9 nM. For the same molecule, in experiment [2], the Ki ratio was 2.3.
As for `O=C1C2CCCN2C(=O)N1CCCCN1CCN(c2cccc(C(F)(F)F)c2)CC1` (stereo not given), the Ki ratio in experiment [2] was found to be 27. Besides, in experiment [3], the Ki was 64.9 nM.
Regarding `Clc1cccc(N2CCN(CCCCN3CC4CCCCN4C3)CC2)c1` (stereo not given), the Ki in experiment [1] stood at 24.3 nM; in experiment [3] it was 64.3 nM. In experiment [2], the Ki ratio worked out at 2.6.
The like results for `FC(F)(F)c1cccc(N2CCN(CCCN3CC4CCCCN4C3)CC2)c1` (stereo not given) were, in that order, 24.3 nM, 278 nM and 11.4.

Usually Ki stands for a measure of affinity in units of concentration, obtained from inhibition or displacement.
